# Hep lipid drop – inhibitors of hepatocyte lipid droplet formation, primary screen, imaging, high-throughput imaging, BODIPY stain | AML12 mouse hepatocytes, oleate lipid droplets | inhibition, % at 6.5 µM | 240,000 compounds, 0.4% hits | AID 1656, 2009;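 active means lipid droplet intensity inhibited by at least 50%, with more than 500 cells counted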
#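 Technique: fluorescence imaging, 20x objective, two fields per well / Assay system: AML12 hepatocytes (mouse) / Measure: % inhibition of lipid droplet signal / Doses: 6.5 µM single-point dosing / Incubation: overnight exposure / Reagent: 100 µM oleic acid challenge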
# Arrestin-AP2 inh – inhibitors of beta-arrestin/AP2 binding, primary screen, biochemical, GPCR trafficking, flow cytometry; FITC-arrestin peptide / GST-AP2 beads; AP2 beta2 appendage carries R879A mutation; inhibition, % at 10 µM; beta-arrestin 1 C-terminal peptide binding to AP2 beta2-adaptin appendage (human); 340,000 compounds, 0.31% hits;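 active means inhibition above a set limit, near 3 SD of compounds lacking own fluorescence, cut at about 54% in these data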;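 further: plate controls were DMSO wells for no effect and 5 µM unlabelled arrestin peptide for full effect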
#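 system = GST-tagged AP2 beta2-adaptin appendage (R879A) on 4 µm glutathione beads | reagent = FITC-labelled arrestin peptide probe, 50 nM final | schedule = compound with beads 12 min RT, then probe 1 h RT | signal = HyperCyt-sampled flow cytometry, FL1 channel, ex 488/em 535 nm | read-out = percent response from loss of bead-bound FITC fluorescence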
# M18AAP inhibitor – PfM18AAP inhibitors, malaria aminopeptidase, primary screen, biochemical, QFRET, recombinant enzyme; H-Glu-NHMec fluorogenic cleavage; M18 aspartyl aminopeptidase (Plasmodium falciparum 3D7); AID 1822, 2009; 290,000 compounds, 1.2% hits; inhibition, % at 7.35 µM;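 active means inhibition above the campaign mean inhibition over all tested compounds plus 3 SD, cut at about 28% in these data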;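 further: 0% = plate median of test compound wells and 100% = 2 mM ZnCl2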
# sPLA2-III inh – human group III sPLA2 inhibitors, primary screen, biochemical, QFRET, BODIPY PC-A2 liposome substrate | QFRET BODIPY PC-A2 liposome hydrolysis, fluorescence | inhibition, % at 12.2 µM | 370,000 compounds, 0.56% hits | Group 3 secretory phospholipase A2 (Homo sapiens), Q9NZ20;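 active means inhibition above mean plus 3 SD of compounds lying within the high and low control bounds, cut at about 19% in these data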;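 further: 0% = median of test compound wells and 100% = no enzyme DMSO wells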
# m5-HT2A agonist – mouse Htr2a agonists via beta-arrestin recruitment, primary screen, cell-based, luminescence; 5-hydroxytryptamine receptor 2A (Mus musculus), P35363; CHO-K1 mHTR2A beta-arrestin complementation; percent of 30 µM serotonin response; activation, % at 7.6 µM; 360,000 compounds, 0.66% hits; AID 624169, 2012;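 active means activation above a run cutoff, the mean activation of all tested compounds plus 3 SD, cut at about 14% in these data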;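 further: 0% = plate median of compound wells and 100% = 30 µM serotonin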
# CendR NRP1 mod – modulators of CendR peptide binding to NRP-1, primary screen, biochemical, fluorescence polarization, uHTS; FAM-RPARPAR peptide binding to NRP-1; inhibition, % at 25 µM; 360,000 compounds, 0.85% hits; AID 602438, 2012;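 active means inhibition or corrected inhibition above about 18%, plus a signal ratio from 0.5 to 1.5, limit read from the data, passing the limit was not always enough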
# Target sequence (O14786 whole entry, looked up): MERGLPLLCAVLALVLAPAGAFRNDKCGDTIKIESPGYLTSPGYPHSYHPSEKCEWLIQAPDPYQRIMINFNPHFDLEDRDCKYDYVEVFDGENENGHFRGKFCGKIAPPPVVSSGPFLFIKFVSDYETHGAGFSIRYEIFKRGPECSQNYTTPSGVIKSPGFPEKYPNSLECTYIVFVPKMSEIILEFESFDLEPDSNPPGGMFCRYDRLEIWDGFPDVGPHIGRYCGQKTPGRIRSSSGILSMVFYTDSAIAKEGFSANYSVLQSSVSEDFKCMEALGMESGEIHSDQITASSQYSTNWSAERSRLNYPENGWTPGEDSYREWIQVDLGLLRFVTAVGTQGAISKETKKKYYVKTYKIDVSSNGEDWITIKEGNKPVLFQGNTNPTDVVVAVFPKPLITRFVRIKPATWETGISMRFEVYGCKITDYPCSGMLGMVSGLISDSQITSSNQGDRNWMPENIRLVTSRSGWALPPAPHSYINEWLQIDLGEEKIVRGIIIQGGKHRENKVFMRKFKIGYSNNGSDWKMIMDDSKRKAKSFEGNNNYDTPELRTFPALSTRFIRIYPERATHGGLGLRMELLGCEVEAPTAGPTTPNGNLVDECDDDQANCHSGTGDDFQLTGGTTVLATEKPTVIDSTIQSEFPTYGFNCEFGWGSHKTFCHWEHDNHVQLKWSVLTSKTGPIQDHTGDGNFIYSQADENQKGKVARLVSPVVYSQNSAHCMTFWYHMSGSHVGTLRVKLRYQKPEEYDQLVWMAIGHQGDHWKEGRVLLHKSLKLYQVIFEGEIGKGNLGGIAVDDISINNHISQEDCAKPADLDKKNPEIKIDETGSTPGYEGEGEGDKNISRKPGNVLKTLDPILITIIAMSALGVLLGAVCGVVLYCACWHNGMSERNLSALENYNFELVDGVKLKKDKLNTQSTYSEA
# Starred values were filed as active, the others as inactive; . = no result shown. Shown are actives, neighbours in structure and some others; about 3.3% of the full set was active somewhere.
SMILES,Hep lipid drop,Arrestin-AP2 inh,M18AAP inhibitor,sPLA2-III inh,m5-HT2A agonist,CendR NRP1 mod
O=C(Nn1cnnc1)c1ccncc1,.,-2.8,13.1,1.0,0.6,-1.9
CCCCC(=O)NC(c1ccc(N(CC)CC)cc1)c1ccc2cccnc2c1O (stereo not drawn),-84.4,12.5,-0.7,14.9,-2.4,-2.8
Cc1c(N=N/C(C(=O)Nc2ccccc2)=C(/O)c2ccccc2)c(=O)n(-c2ccccc2)n1C,7.8,17.7,-12.1,1.9,1.7,-58.0
O=C(O)C1CCc2sc3[nH]c(=S)n(-c4ccccc4)c(=O)c3c21 (stereo not drawn),-4.9,8.5,30.6*,0.1,2.4,-0.7
O=C(CNC(=S)N(CCCN1CCOCC1)Cc1cccs1)NCCN1CCOCC1,-5.7,6.4,8.1,9.2,8.6,-2.9
O=C(CN1CCN(Cc2ccc3c(c2)OCO3)CC1)N1CCc2[nH]c3ccc(F)cc3c2C1,19.8,3.5,2.7,-31.7,-5.2,33.8*
CCN(CC)S(=O)(=O)c1ccc(Cl)c(C(=O)NCc2ccco2)c1,1.5,25.5,1.1,3.6,2.0,-3.8
COc1ccc(-c2c(-c3ccccc3OC)oc3ccccc23)cn1,.,-4.5,.,7.3,8.1,26.8*
COC(=O)[C@@H]1C[C@@]2(O)[C@H](O)[C@H](O)[C@H](O)C[C@H]2N1CC1CC1,49.4,-8.2,.,0.8,7.8,-0.9
O=C(c1ccccc1)C1CC1c1ccccc1 (stereo not drawn),.,.,.,0.0,-4.8,38.3*
O=C(Cn1cc([N+](=O)[O-])cn1)N1CCc2ccccc21,.,37.9,-8.0,8.9,16.2*,3.4
CC[n+]1c(/C=C/Nc2ccccc2)sc2ccccc21,.,-13.8,30.4*,1.8,1.2,1.6
Oc1ccc(-c2nn[nH]n2)c2cccnc12,.,.,.,-0.7,.,.
Cc1ccc(C(=O)CNc2ccc(C)c(Cl)c2)cc1,-3.7,10.2,4.3,18.0,6.0,30.4*
O=C(NN=C1CCCCCCC1)c1ccc(F)cc1,0.4,2.0,-0.6,6.8,-5.0,-7.7
O=C1NN(c2ccccc2)C(=O)/C1=C\c1ccc2c(c1)OCO2,7.0,-10.7,29.0*,-4.5,0.6,-4.6
O=C(C1CCN(S(=O)(=O)c2ccc(Cl)s2)CC1)N1CCN(c2ccccc2)CC1,.,-10.6,.,-3.5,-3.1,27.6*
CN1CCN(C(=O)/C=C/c2cccc(Cl)c2)CC1,3.2,-11.5,-6.1,8.8,-0.7,25.4*
Cc1ccc(N=C2NC(=O)/C(=C\c3ccsc3)S2)c(C)c1,19.6,-1.3,-5.6,-32.4,4.3,26.0*
CC(=O)NCCNc1nc(NCc2cccs2)nc2ccsc12,.,.,.,-2.7,-3.5,-1.8
CCCCCCN1C[C@H](O)[C@@H](n2cc(-c3ccc(F)cc3)nn2)C[C@@H]1c1ccccc1,.,.,.,-17.8,-7.3,11.2
COC(=O)[C@]12C[C@H](CC(=O)NCc3cccc(C(F)(F)F)c3)C(=O)N(CCc3ccc(OC)c(OC)c3)C1=C[C@H](COCc1ccccc1)O[C@@H]2C,.,.,.,-20.5,.,.
COc1ccc(C(=O)NCC2CCN(C(=O)C(=O)c3cc4ccccc4o3)CC2)cc1,.,.,.,-0.7,.,.
O=C(CN1C(=O)NC2(CCCCCCC2)C1=O)Nc1cccc(Br)c1,.,1.9,.,-4.6,-11.4,8.4
Cc1ccccc1C(=O)Nc1ccc(N(C)C)c2ccccc12,-3.0,10.1,4.8,7.7,-1.8,-0.9
SMILES,Hep lipid drop,Arrestin-AP2 inh,M18AAP inhibitor,sPLA2-III inh,m5-HT2A agonist,CendR NRP1 mod
O=C(OCn1nnc2ccccc2c1=O)c1ccc(Br)o1,7.3,4.7,-0.3,2.5,-0.2,35.0*
Cc1cccc(-c2cccc3c4c([nH]c23)[C@@H]2C[C@H]3[C@@H](CN2CC4)[C@H](C)ON3C)c1,.,.,.,-7.4,.,.
Cc1cc(C)c(S(=O)(=O)NCc2ccc3c(c2)OCO3)cc1C,-2.5,4.4,-0.7,-5.4,1.1,-3.3
Cc1ccc(S(=O)(=O)N2CCCCC2)cc1NC(=O)CSCC(=O)O,6.8,13.9,10.5,2.4,2.5,58.8*
O=[N+]([O-])c1ccc(-c2nc3ccc([N+](=O)[O-])cc3[nH]2)cc1,.,5.9,1.5,-5.6,1.3,35.8*
Cc1cc(NC(=O)Cc2ccsc2)ccc1Br,6.8,-8.0,-1.7,-6.4,-1.8,0.2
Cc1ccc(C)c(C(=O)Cn2ncc(Cl)c(Cl)c2=O)c1,-8.4,-8.2,-3.3,-11.2,-5.2,20.4*
COC(=O)C(C(=O)OC)c1ccccc1[N+](=O)[O-],-3.2,1.5,-8.8,0.3,-2.3,31.2*
O=C(COC(=O)COc1ccc(Br)cc1)NCc1ccc2c(c1)OCO2,.,-4.0,.,-4.9,-4.0,0.7
CC(C)(C)c1ccc(NC(=O)COC(=O)C2=COCCO2)cc1,.,-6.9,-10.5,-16.8,4.4,-18.3
CC(C)c1ccc(CC(=O)N2CCC2(C)C(=O)NS(=O)(=O)c2cccc(C#N)c2)cc1 (stereo not drawn),.,.,.,8.1,4.2,3.9
Cc1ccccc1NC(=S)NCc1cccn1C,0.6,12.8,-11.0,1.8,5.7,13.1
O=C(O/N=C1/CCSc2ccccc21)c1ccccc1,.,-1.7,6.8,-3.1,5.9,26.0*
Nc1ccn([C@@H]2O[C@H](C(=O)NCc3ccc4c(c3)OCO4)[C@@H](O)[C@H]2O)c(=O)n1,.,.,.,0.4,-1.9,26.5*
O=C(NC(=O)c1ccccc1)OCC(F)(F)F,.,10.1,3.2,4.6,-0.7,6.7
CCN(CCn1cccn1)C(=O)CCc1nnc(-c2ccccc2)o1,-1.8,6.2,-2.0,11.1,1.6,6.0
Cc1ccc(C(=O)NNC(=O)CSc2nnc(C(C)C)n2C)cc1,10.6,-6.7,-6.4,5.1,10.4,19.6*
CCN(CC(=O)Nc1cccc(C(C)=O)c1)S(=O)(=O)c1ccc(C)cc1,-17.3,1.3,10.2,-2.2,2.5,42.9*

# From PubChem BioAssay
